Assay results collected from several papers.
Lines come from different studies, so protocols differ.
MAOB: Amine oxidase [flavin-containing] B (MAOB, Homo sapiens, UniProt P27338)
GLO1: Lactoylglutathione lyase (GLO1, Homo sapiens, UniProt Q04760)

The inhibition of `Cc1cc(O)c(-c2ccc([C@@H](C)CN(C)C)cc2)c2c1[nH]c(=O)c1sccc12` is reported as -4.94% (Serine/threonine-protein kinase NLK (NLK, Homo sapiens, UniProt Q9UBE8); cell-free assay; inhibitor; 0.1 µM; lysate).
With `O=C(Nc1cccc(Cl)c1)c1ccc2c(c1)C(=O)NC2=O` the inhibition was 63.9% (MAOB; enzyme activity; inhibitor; 1 µM).
For `O=C(N[C@@H](CSCc1ccc([N+](=O)[O-])cc1)C(=O)NO)c1ccccc1`, the inhibition was 46.1% (GLO1; enzyme activity; inhibitor; 1 µM).
`Cc1cc(F)cc2c(CCC(=O)N[C@@H]3C(=O)NC[C@H]3O)c(-c3ccc(F)cc3)[nH]c12` has an inhibition of -1.5% (Beta-1 adrenergic receptor (ADRB1, Homo sapiens, UniProt P08588); cell-free assay; 10 µM).
With `NC/C(=C\F)COc1cccc(Cn2c(=S)[nH]c(=O)c3[nH]cnc32)c1` the inhibition was under 50% (Histamine H1 receptor (HRH1, Homo sapiens, UniProt P35367); ligand displacement; radioligand; 10 µM).
For `O=C(Nc1ccc(Cl)cc1)c1ccc2c(c1)C(=O)NC2=O`, the inhibition was 52% (MAOB; enzyme activity; inhibitor; 1 µM).
For `C#Cc1cc(-c2cc(Nc3nc(N[C@@H](C)c4ccc(F)cn4)ncc3Cl)n[nH]2)ccc1C=O`, the inhibition was 16.8% (Ribosomal protein S6 kinase alpha-6 (RPS6KA6, Homo sapiens, UniProt Q9UK32); enzyme activity; inhibitor; 0.2 µM).
`CCN1/C(=C/C(C)=O)Sc2ccc(F)cc21` has an inhibition of 0% (Endothelin receptor type B (EDNRB, Homo sapiens, UniProt P24530); ligand displacement; radioligand; 10 µM).
`O=C(Nc1ccccc1)c1ccc2c(c1)C(=O)NC2=O` gave an inhibition of 25% (MAOB; enzyme activity; inhibitor; 1 µM).
With `O=C(N[C@@H](CSCc1ccccc1)C(=O)NO)c1ccccc1` the inhibition was 31.4% (GLO1; enzyme activity; inhibitor; 1 µM).
